Laboratory results taken from ChEMBL document CHEMBL4390648, “Chemical synthesis, crystal structure, versatile evaluation of their biological activities and molecular simulations of novel pyrithiobac derivatives” (Eur J Med Chem, 2019).
In brackets after ≈: the same amount, converted by molar mass. Activity calls are given as the source filed them. The rule behind the calls is not given here.

Experiments:
Echinochloa crus-galli [1] = experiment: Post-emergence herbicidal activity against Echinochloa crus-galli assessed as reduction in growth at 300g/ha measured after 24 days by green house pot method relative to control; assay type: functional; settings: 576 h
Digitaria adscendens [2] = experiment: Post-emergence herbicidal activity against Digitaria adscendens assessed as reduction in growth at 300g/ha measured after 24 days by based green house pot method relative to control; assay type: functional; settings: 576 h
Candida albicans [3] = experiment: Inhibition of Candida albicans AHAS catalytic subunit at 10 uM using pyruvate as substrate measured after 30 mins by colorimetric method relative to control
Outline: (§1)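 Colorimetric assay in 50 mM potassium phosphate pH 7.0 with 50 mM pyruvate, 1 mM thiamine diphosphate, 10 mM MgCl2 and 10 μM FAD. Incubated 30 min at 37 °C for plant AHAS and 30 °C for fungal AHAS. Acetolactate formed was then quantified.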

Candida albicans [4] = experiment: Antifungal activity against Candida albicans isolate g5 grown in RPMI 1640 medium incubated for 24 hrs by microdilution method; assay type: functional; settings: isolate g5, 24 h
Outline: (§2)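 C. albicans standard strain SC5314 and clinical isolates g5 and 17# tested by broth microdilution in YNB or RPMI 1640 medium. Plates incubated at 35 °C for up to 72 h, with visual readings taken at 24 h. MIC taken as the lowest concentration preventing visible growth.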

Tobacco mosaic virus [5] = experiment: Antiviral activity against Tobacco mosaic virus inoculated in Nicotiana tabacum leaves assessed as passivation by measuring local lesion numbers at 500 mg/l pre-incubated with virus for 30 mins followed by inoculation and measured up to 4 days; assay type: functional
Outline: (§3)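 Passivation assay: TMV mixed with an equal volume of compound solution for 30 min, then rubbed onto the left half of N. tabacum L. leaves. The right half received virus mixed with solvent as control. Local lesions counted 3–4 days after inoculation. Compounds tested at 500 or 100 mg/L.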

Candida albicans [6] = experiment: Antifungal activity against Candida albicans isolate g5 grown in YNB medium incubated for 24 hrs by microdilution method; assay type: functional; settings: isolate g5, 24 h; outline: as §2
Candida albicans [7] = experiment: Antifungal activity against Candida albicans isolate 17 grown in YNB medium incubated for 24 hrs by microdilution method; assay type: functional; settings: isolate 17, 24 h; outline: as §2
Digitaria adscendens [8] = experiment: Pre-emergence herbicidal activity against Digitaria adscendens assessed as reduction in growth at 300g/ha measured after 24 days by green house pot method relative to control; assay type: functional; settings: 576 h
Candida albicans [9] = experiment: Antifungal activity against Candida albicans SC5314 grown in RPMI 1640 medium incubated for 24 hrs by microdilution method; assay type: functional; settings: SC5314, 24 h; outline: as §2
Arabidopsis thaliana [10] = experiment: Inhibition of Arabidopsis thaliana AHAS catalytic subunit using pyruvate as substrate at 100 uM measured after 30 mins by colorimetric method relative to control; outline: as §1
Amaranthus retroflexus [11] = experiment: Pre-emergence herbicidal activity against Amaranthus retroflexus assessed as reduction in growth at 300g/ha measured after 24 days by green house pot method relative to control; assay type: functional; settings: 576 h
[12] = test system: Brassica rapa subsp. oleifera; experiment: Post-emergence herbicidal activity against Brassica campestris assessed as reduction in growth at 300g/ha measured after 24 days by green house pot method relative to control; assay type: functional; settings: 576 h
Candida albicans [13] = experiment: Antifungal activity against Candida albicans SC5314 grown in YNB medium incubated for 24 hrs by microdilution method; assay type: functional; settings: SC5314, 24 h; outline: as §2
Candida albicans [14] = experiment: Inhibition of Candida albicans AHAS catalytic subunit at 100 uM using pyruvate as substrate measured after 30 mins by colorimetric method relative to control; outline: as §1
[15] = test system: Brassica rapa subsp. oleifera; experiment: Herbicidal activity against Brassica campestris L assessed as inhibition of rape root growth at 100 mg/l root growth incubated for 48 hrs relative to control; assay type: functional
Outline: (§4)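 Rape seeds soaked in distilled water for 4 h, then placed on filter paper wetted with inhibitor solution, 15 seeds per 6-cm dish. Germinated in the dark at 28 °C for 48 h. Mean length of 10 roots per plate measured.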

Echinochloa crus-galli [16] = experiment: Pre-emergence herbicidal activity against Echinochloa crus-galli assessed as reduction in growth at 300g/ha measured after 24 days by green house pot method relative to control; assay type: functional; settings: 576 h
Amaranthus retroflexus [17] = experiment: Post-emergence herbicidal activity against Amaranthus retroflexus assessed as reduction in growth at 300g/ha measured after 24 days by green house pot method relative to control; assay type: functional; settings: 576 h
Arabidopsis thaliana [18] = experiment: Inhibition of Arabidopsis thaliana AHAS catalytic subunit using pyruvate as substrate at 10 uM measured after 30 mins by colorimetric method relative to control; outline: as §1
[19] = test system: Brassica rapa subsp. oleifera; experiment: Herbicidal activity against Brassica campestris L assessed as inhibition of rape root growth at 10 mg/l root growth incubated for 48 hrs relative to control; assay type: functional; outline: as §4
Tobacco mosaic virus [20] = experiment: Antiviral activity against Tobacco mosaic virus inoculated in Nicotiana tabacum leaves assessed as passivation by measuring local lesion numbers at 100 mg/l pre-incubated with virus for 30 mins followed by inoculation and measured up to 4 days; assay type: functional; outline: as §3
[21] = test system: Brassica rapa subsp. oleifera; experiment: Pre-emergence herbicidal activity against Brassica campestris assessed as reduction in growth at 300g/ha measured after 24 days green house pot method relative to control; assay type: functional; settings: 576 h
Candida albicans [22] = experiment: Antifungal activity against Candida albicans isolate 17 grown in RPMI 1640 medium incubated for 24 hrs by microdilution method; assay type: functional; settings: isolate 17, 24 h; outline: as §2
[23] = Inhibition of SARS coronavirus M protease using AVLQSGFRKK as substrate by FRET assay; set-up: species or system Severe acute respiratory syndrome-related coronavirus
Outline: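 Purified SARS-CoV Mpro assayed by FRET. Protein, compound and substrate were preheated at 37 °C and oscillated. Fluorescence (ex 320/em 405 nm) was read every 5 s for 200 reads. IC50 from V0/V = 1+[I]/IC50.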

[24] = test system: Severe acute respiratory syndrome-related coronavirus; experiment: Inhibition of SARS coronavirus M protease using AVLQSGFRKK as substrate at 20 uM by FRET assay relative to control
Outline: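 Purified SARS-CoV Mpro assayed by FRET. Protein, compound and substrate were preheated at 37 °C and oscillated. Fluorescence (ex 320/em 405 nm) was read every 5 s for 200 reads.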

Mythimna separata = experiment: Insecticidal activity against Mythimna separata assessed as larval mortality at 600 mg/l by leaf-dip method; assay type: functional
Sclerotinia sclerotiorum = experiment: Antifungal activity against Sclerotinia sclerotiorum assessed as reduction in growth at 50 mg/l by mycelium growth rate method relative to control; assay type: functional
Outline: (§5)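 Mycelium growth rate method against S. sclerotiorum, P. capsici, P. piricola, R. cerealis, W. anthracnose and R. bakanae. Each compound tested at 50 mg/L, with chlorothalonil and PTB as controls. Relative inhibitory ratio (%) calculated from mycelial growth.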

Colletotrichum = experiment: Antifungal activity against Colletotrichum (W. anthracnose) assessed as reduction in growth at 50 mg/l by mycelium growth rate method relative to control; assay type: functional; outline: as §5
[25] = test system: Botryosphaeria berengeriana; experiment: Antifungal activity against Physalospora pyricola assessed as reduction in growth at 50 mg/l by mycelium growth rate method relative to control; assay type: functional; outline: as §5
[26] = Cytotoxicity against HEK293T cells assessed as reduction in cell growth incubated for 48 hrs by MTT assay; assay type: cell-based, HEK-293T; settings: human
Outline: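 293T cells in logarithmic phase seeded at 12000 cells/well overnight, then exposed to a range of compound concentrations for 48 h. MTT added for a further 4 h, formazan dissolved in DMSO, and OD570 read. CC50 is the concentration reducing viability by 50%.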

Fusarium fujikuroi = experiment: Antifungal activity against Gibberella fujikuroi assessed as reduction in growth at 50 mg/l by mycelium growth rate method relative to control; assay type: functional; outline: as §5
Ceratobasidium cereale = experiment: Antifungal activity against Rhizoctonia cerealis assessed as reduction in growth at 50 mg/l by mycelium growth rate method relative to control; assay type: functional; outline: as §5
Phytophthora capsici = experiment: Antifungal activity against Phytophthora capsici assessed as reduction in growth at 50 mg/l by mycelium growth rate method relative to control; assay type: functional; outline: as §5

## COc1cc(OC)nc(Sc2ccc(F)cc2C(=O)O)n1
Echinochloa crus-galli [1]
  inhibition at 300 g/ha: 24.3%
Digitaria adscendens [2]
  inhibition at 300 g/ha: 33%
Candida albicans [3]
  inhibition: 73.7%
Candida albicans [4]
  MIC: 100 µg/mL (≈ 322 µM)
Tobacco mosaic virus [5]
  inhibition at 500 µg/mL: 47%
Candida albicans [6]
  MIC: 25 µg/mL (≈ 80.6 µM)
Candida albicans [7]
  MIC: 3.12 µg/mL (≈ 10.1 µM)
Digitaria adscendens [8]
  inhibition at 300 g/ha: 0%
Candida albicans [9]
  MIC: 100 µg/mL (≈ 322 µM)
Arabidopsis thaliana [10]
  inhibition: 100%
Amaranthus retroflexus [11]
  inhibition at 300 g/ha: 61.1%
[12]
  inhibition at 300 g/ha: 75.8%
Candida albicans [13]
  MIC: 25 µg/mL (≈ 80.6 µM)
Candida albicans [14]
  inhibition: 97.7%
[15]
  inhibition (INH): 86%
Echinochloa crus-galli [16]
  inhibition at 300 g/ha: 13.8%
Amaranthus retroflexus [17]
  inhibition at 300 g/ha: 50.6%
Arabidopsis thaliana [18]
  inhibition: 70.1%
[19]
  inhibition (INH): 72%
Tobacco mosaic virus [20]
  inhibition at 100 µg/mL: 11.4%
[21]
  inhibition at 300 g/ha: 85.2%
Candida albicans [22]
  MIC: 25 µg/mL (≈ 80.6 µM)

## COc1nc(OC)nc(Sc2cccc(I)c2C#N)n1
[23]
  IC50: 3.3 µM
Candida albicans [3]
  inhibition: 45.4%
[24]
  inhibition: 100%
Candida albicans [4]
  MIC: > 100 µg/mL
Tobacco mosaic virus [5]
  inhibition at 500 µg/mL: 22.8%
Candida albicans [6]
  MIC: > 100 µg/mL
Candida albicans [7]
  MIC: > 100 µg/mL
Candida albicans [9]
  MIC: > 100 µg/mL
Arabidopsis thaliana [10]
  inhibition: 66.7%
Mythimna separata
  mortality at 600 µg/mL: 45%
Sclerotinia sclerotiorum
  inhibition at 50 µg/mL: 11.1%
Colletotrichum
  inhibition at 50 µg/mL: 33.3%
Candida albicans [13]
  MIC: > 100 µg/mL
Candida albicans [14]
  inhibition: 69.3%
[15]
  inhibition (INH): 51.6%
[25]
  inhibition at 50 µg/mL: 29.7%
[26]
  CC50 at 48 h: 30.5 µM
Fusarium fujikuroi
  inhibition at 50 µg/mL: 30.3%
Ceratobasidium cereale
  inhibition at 50 µg/mL: 52.4%
Arabidopsis thaliana [18]
  inhibition: 51.6%
[19]
  inhibition (INH): 0%
Tobacco mosaic virus [20]
  inhibition: inactive
Candida albicans [22]
  MIC: > 100 µg/mL
Phytophthora capsici
  inhibition at 50 µg/mL: 8.3%
